High-throughput results deposited in PubChem by several laboratories.
DNA FID counter: displaces DNA intercalator in HCV helicase counter-screen. DNA fluorescent intercalator displacement, fluorescence. inhibition, % at 7.9 µM. hit rate 0.17% among 290,000. AID 1845; in the data active = inhibition above about 37%;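 note: 0% = vehicle and 100% = reference compound; higher means more ethidium bromide displaced from hairpin DNA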
HSP90 inh: blocks HSP90-mediated luciferase refolding in reticulocyte lysate; Rabbit reticulocyte lysate, luciferase refolding luminescence, 3 h; inhibition, % at 5.6 µM; hit rate 0.91% among 290,000; AID 1789;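 active = inhibition above the screen-wide mean plus 3 SD, computed separately per campaign, cut at about 16% in these data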;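 note: 0% = DMSO wells and 100% = 60 µM geldanamycin wells; inhibitors lower the luminescence because luciferase stays unfolded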
HSF1 activator: increases HSF-1 driven luciferase reporter signal. NIH3T3-HGL HSF-1 luciferase reporter, MG132, 8 h; 100% = twice DMSO control signal. activation, % at 9 µM. hit rate 1.7% among 300,000;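 active = mean replicate activation of at least 50% with a set share of replicates each reaching 50%; inconclusive = only one of those two conditions met; inactive = mean below 50% and too few replicates reaching it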;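 note: 0% = median of the neutral control wells and 100% = twice that signal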
HCV NS3 hel inh: inhibitors of Hepatitis C virus NS3 helicase; hit rate 0.56% among 290,000; inhibition, % at 10.9 µM; NS3 helicase DNA unwinding, Cy5 molecular beacon fluorescence; AID 1800;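 active = inhibition above the mean of all tested compounds plus 3 SD, set per campaign, cut at about 35% in these data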;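 note: 0% = DMSO wells and 100% = thioflavine S control wells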
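Material: hepatitis C virus NS3 helicase domain fragment enzyme; measured by: Cy5 fluorescence, 0 and 60 min reads; control set: DMSO and thioflavine S; incubation: 60 min unwinding reaction at 25 °C after ATP addition; read-out basis: % inhibition from 60/0 min fluorescence ratio, DMSO 0%, thioflavine S 100%; repeats: singlicate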
HSF1 inhib: HSF1 inhibition | hit rate 0.77% among 300,000 | activity change, negative = inhibition, % at 7.5 µM (by protocol) | NIH3T3-HGL HSE-luciferase, MG132-induced, luminescence 8 h; stronger effect = lower value;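 active = more than half of replicate wells show activity change below -50%, luminescence cut by over half; inconclusive = some wells, but at most half, below -50%; inactive = no replicate well below -50%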;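 note: luciferase reports HSF-1 transcriptional activity via heat shock element; 0% = median of DMSO wells and -100% = zero luminescence signal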
HCV core dimer: blocks dimerization of HCV core protein; TR-FRET GST/Flag-core106 dimerization, 1536-well; inhibition, % at 5 µM; hit rate 0.33% among 300,000;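 active = inhibition above the mean of all tested compounds plus 3 SD, set per screening campaign, cut at about 45% in these data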
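test system = GST/Flag-tagged HCV core106 proteins | probe or stimulus = Eu donor and XL665 acceptor anti-tag antibodies | times = compound-protein-antibody incubation 4 h at 22.5 °C | signal = TR-FRET, excitation 340 nm, emission 617 and 671 nm | measure = percent inhibition of core106 dimerization signal | controls = wells lacking GST-core106 and wells with excess unlabelled core106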
HSP90 inh confirm: HSP90 inhibition, confirmation assay; hit rate 64% among 2,300; shares compounds with HSP90 inh; inhibition, % at 5.9 µM; rabbit reticulocyte lysate, luciferase refolding luminescence, 3 h; AID 1846; in the data active = inhibition above about 18%;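 note: 0% = vehicle wells and 100% = reference inhibitor wells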
luciferase ctr: counter-screen for HSP90 inhibitors: inhibitors of firefly luciferase | purified native firefly luciferase, luminescence | shares compounds with HSP90 inh | hit rate 48% among 2,300 | inhibition, % at 5.9 µM;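 active = inhibition above the mean inhibition of all tested sample wells plus 3 SD, cut at about 10% in these data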;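 note: 0% = DMSO with luciferase and 100% = wells lacking luciferase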
Target sequence (P08659 whole entry, looked up): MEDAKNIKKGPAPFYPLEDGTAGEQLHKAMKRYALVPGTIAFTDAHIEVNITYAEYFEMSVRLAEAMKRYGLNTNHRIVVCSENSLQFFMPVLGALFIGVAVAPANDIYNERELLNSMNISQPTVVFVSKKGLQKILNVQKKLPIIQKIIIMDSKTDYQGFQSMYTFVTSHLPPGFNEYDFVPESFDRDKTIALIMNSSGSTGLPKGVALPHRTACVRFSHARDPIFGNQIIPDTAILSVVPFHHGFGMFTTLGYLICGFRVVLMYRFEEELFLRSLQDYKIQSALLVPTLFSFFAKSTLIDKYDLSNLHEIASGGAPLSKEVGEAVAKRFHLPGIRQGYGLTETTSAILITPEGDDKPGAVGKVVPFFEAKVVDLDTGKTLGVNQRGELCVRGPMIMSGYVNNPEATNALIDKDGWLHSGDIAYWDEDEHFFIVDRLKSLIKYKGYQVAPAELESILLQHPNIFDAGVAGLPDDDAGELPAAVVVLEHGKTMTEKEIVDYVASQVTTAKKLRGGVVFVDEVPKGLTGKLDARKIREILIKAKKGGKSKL
Numbers without * were called inactive; ? = inconclusive; . = not tested or not shown. Only some compounds are listed: those with a hit (about 3.9% of all), similar ones and a draw of the others.

SMILES	DNA FID counter	HSP90 inh	HSF1 activator	HCV NS3 hel inh	HSF1 inhib	HCV core dimer	HSP90 inh confirm	luciferase ctr
CCC(=O)Nc1cc(C(=O)OCC(=O)c2ccccc2)ccc1C	-10	20*	13	-1	-3	10	45*	-34
O=C(OCc1ccc(Br)cc1)c1cccnc1	-10	41*	-7	-6	-5	9	-5	-16
Cc1ccc(-c2nc(-c3ccccc3)no2)c(Cl)c1	-2	54*	-77	-2	-72*	11	90*	86*
Cc1ccnc(NC(=O)c2ccc(S(=O)(=O)N3CCCC3)cc2)c1	.	.	-16	.	5	-1	.	.
Cc1ccc(C(=O)Nc2cc3ccccc3oc2=O)cc1	-2	50*	-75	-7	-72*	-27	98*	92*
CCN(Cc1nc(-c2cccc(C)c2)no1)C(=O)c1ccco1	-27	21*	2	2	9	9	-5	-8
Cc1ccc(-c2csc(Nc3ccccn3)n2)cc1	-2	19*	33	-8	11	8	26*	17*
CN=C1SC(CC(=O)Nc2ccccc2F)C(=O)N1C (stereo unspecified)	0	-3	5	-2	0	-4	.	.
Cn1cnc([N+](=O)[O-])c1NC(C)(C)C	-2	2	-24	5	-2	-8	.	.
COC(=O)c1ccc(-c2nc(CN3CCCN(C(=O)c4ccco4)CC3)c(C)o2)cc1	-20	25*	2	1	0	0	16	-11
COc1ccccc1CNC(=O)CSc1ccc(-c2cccs2)nn1	-16	5	6	2	-2	3	.	.
O=S(=O)(NCc1ccccc1Cl)c1ccc(-n2cnnn2)cc1	-1	-6	-7	-3	2	11	.	.
CCc1cc(C(=O)O)c(NC(=O)c2cc(OC)c(OC)c(OC)c2)s1	-18	-3	-6	15	-14	7	.	.
Cc1nc(CS(=O)(=O)c2ccc(Cl)cc2)sc1C(=O)O	1	33*	-13	18	-3	0	49*	1
N#CC1=C(N)Oc2n[nH]c(-c3cccs3)c2C1c1ccccc1C(=O)O (stereo unspecified)	-11	7	4	23	-7	0	.	.
CC(C)(C)C(=O)Nc1ccc(-c2nnc3n2CCCCC3)cc1	-15	-5	-21	2	-6	.	.	.
Cc1nnsc1S(=O)c1ccc(F)cc1 (stereo unspecified)	-9	24*	-10	28	4	0	-6	-11
Cc1cc(C(=O)Nc2nc(-c3ccccn3)cs2)ccc1[N+](=O)[O-]	1	2	-28	3	-31	9	.	.
O=C(c1cc(F)c(F)cc1Cl)N1CCN(CCc2ccccc2)CC1	-31	38*	-2	4	-4	-4	-1	-6
O=C(CC(Nc1ccc(Cl)cc1Cl)C(=O)O)c1ccccc1 (stereo unspecified)	2	25*	-91	22	-89*	4	76*	74*
COc1ccc(CCNc2nc(-c3sc(N)nc3C)cs2)cc1OC	-7	29*	-7	0	-5	-1	5	-5
CC(=O)Oc1ccc2oc(-c3ccccc3)c(C(N)=O)c2c1	-4	-1	-10	6	2	-6	.	.
O=C(Nc1ccccc1Sc1ccccc1)c1ccc(F)cc1	-10	4	24	3	2	6	.	.
O=C(N/N=C/c1ccccc1)c1ccco1	-3	4	18	-1	2	-6	.	.
C(=C\c1ccc2ccccc2n1)/c1ccccc1	-6	35*	-12	-6	-30	-3	83*	77*
SMILES	DNA FID counter	HSP90 inh	HSF1 activator	HCV NS3 hel inh	HSF1 inhib	HCV core dimer	HSP90 inh confirm	luciferase ctr
CCC1(c2ccccc2)NC(=O)N(CC(=O)NNC(=O)c2ccoc2C)C1=O (stereo unspecified)	.	.	-22	.	-11	-5	.	.
Nc1cc2nn(-c3ccccc3)nc2cc1Cl	-4	43*	41	20	-3	.	18*	-8
CCCCn1c(NC(C)=O)c(C#N)c2nc3ccccc3nc21	-9	24*	5	9	0	11	3	-2
COc1ccccc1NC(=O)N(Cc1ccco1)Cc1cc2ccc(C)c(C)c2[nH]c1=O	-13	4	108*	9	79	16	.	.
Cc1cc(NC(=O)c2coc(=O)c(Br)c2)ccc1C(C)C	5	61*	-22	12	-15	-2	81*	-21
N#Cc1nc(-c2cccc3ccccc23)oc1N1CCCCC1	-2	21*	26	-1	20	2	0	-12
COCCn1cnc2c1c(=O)n(CC(=O)NCC(F)(F)F)c(=O)n2Cc1ccccc1	-6	-3	10	1	-1	9	.	.
COc1ccccc1C(=O)N(Cc1ccccc1)c1ccc(C)cc1	-47	57*	13	-5	14	3	-7	-11
O=C(CCc1ccc(S(=O)(=O)N2CCOCC2)cc1)N/N=C/c1cccc(O)c1	-13	-4	9	-8	-4	-11	.	.
N#CCCN(Cc1cccnc1)C(=S)NCc1ccco1	-4	61*	.	1	.	-1	4	1
Cc1cc(Cl)c2oc(C(=O)N(C)CC3CCOCC3)c(C)c2c1	-46	-8	29	2	23	-2	.	.
COC(=O)c1ccc2nc(-c3ccc4c(c3)OCO4)cn2c1	-4	18*	26	8	5	-1	73*	65*
O=C(Cc1ccccc1)N/N=C/c1ccc(-c2ccc([N+](=O)[O-])cc2)o1	-3	1	25	-2	4	-10	.	.
CCCCCC(/C=N/Nc1ccc(S(=O)(=O)N2CCOCC2)cc1[N+](=O)[O-])=C\c1ccccc1	0	3	-12	3	-3	3	.	.
COc1ccc(NC(=S)Nc2ccc3nsnc3c2)cc1	3	43*	?	-2	40	-68	4	-21
CCC(C)C(NS(=O)(=O)c1ccc(C)cc1)C(=O)O (stereo unspecified)	0	0	0	-2	3	-6	.	.
CC[C@@H](C)[C@H](CN[C@H](CNC)[C@@H](C)O)NCCc1ccc(OC)cc1	13	-2	-5	-4	-2	-13	.	.
CCc1ccc(N2Cc3ccccc3C2)cc1	-6	1	18	-5	12	17	.	.
COCCCNC(=O)CSc1c2c(nc3ccc(Cl)cc13)CCCC2	-27	8	40	22	37	1	.	.
Cc1ccc(C(=O)CCS(=O)(=O)c2ccc(F)cc2)cc1	-15	38*	-1	-7	-2	-7	58*	79*
CN(C)c1ccc(C2Nc3cccc4cccc(c34)N2)cc1	5	42*	-24	-5	-23	-24	37*	-3
COc1ccc(-c2c[n+]3c4n2CCCCC4=C(c2ccccc2)C3)cc1	-5	2	10	-101	-4	4	.	.
